ChEMBL document CHEMBL2321728, “Vectorization efforts to increase Gram-negative intracellular drug concentration: a case study on HldE-K inhibitors” (J Med Chem, 2013)
Active and inactive are the calls of the source. The calls are words filed in the database; no cut-off is given here.

What was measured:
Escherichia coli [1] = assay: Antimicrobial activity against wild type Escherichia coli K1 after overnight incubation by checkerboard assay; assay type: functional
Summary of the method: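 Checkerboard against E. coli K1 (018:K1:H7) wild type. Early to log phase preculture suspended in ca-MHB to a final inoculum of 5 × 10^5 CFU/mL. Combined serial dilutions of kanamycin, the unvectorized inhibitor or bis(3-aminopropyl)amine with erythromycin, in 2% DMSO. Incubated overnight at 35 °C; MIC of each combination read by visual inspection.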

Escherichia coli [2] = assay: Antimicrobial activity against tolC-deficient Escherichia coli K1 assessed as inhibition of LPS biosynthesis at 32 ug/ml after 5 hrs by SDS-PAGE analysis; assay type: functional, organism-based
Summary of the method: (§1)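 LB-grown exponential cells (OD about 0.15) diluted to 5 × 10^5 CFU/mL and exposed to compound (water/DMSO 50/50) at 37 °C for about 5 h, to OD 0.2–0.4. OD-normalized pellets lysed in SDS/β-mercaptoethanol at 95–100 °C, then proteinase K 1 h at 55 °C. LPS resolved by 16% SDS-PAGE and silver stained.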

Escherichia coli [3] = assay: Antimicrobial activity against tolC-deficient Escherichia coli K1 measured after overnight incubation by serial dilution method in presence of erythromycin; assay type: functional
Escherichia coli [4] = assay: Antimicrobial activity against wild type Escherichia coli K1 measured after overnight incubation by serial dilution method in presence of erythromycin; assay type: functional
[5] = Inhibition of Escherichia coli HldE-kinase preincubated for 30 mins prior to substrate addition measured after 30 mins by luminescence assay
Summary of the method: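 E. coli HldE (3 nM) preincubated with inhibitor for 30 min at room temperature in pH 7.5 Hepes buffer with MnCl2, KCl, Triton X-100, DTT and MBP. Reaction started with 0.2 μM β-heptose 7-phosphate and 0.2 μM ATP, run 30 min at room temperature. Remaining ATP measured by luciferase/luciferin luminescence. IC50 from 6–10 concentrations fitted to a Langmuir model.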

Escherichia coli [6] = assay: Antimicrobial activity against acrAB, tolC-deficient Escherichia coli str. K-12 substr. MG1655 measured after overnight incubation by serial dilution method in presence of erythromycin in iron depleted medium; assay type: functional
Summary of the method: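 MIC in M9 medium supplemented with D-glucose, thiamine, casein and apotransferrin (M9S), which is the iron-depleted medium. Erythromycin at 0.13 μg/mL. Inoculum 5 × 10^5 CFU/mL. Compound serial dilutions in 2% DMSO, overnight at 35 °C, visual read-out.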

Escherichia coli [7] = assay: Antimicrobial activity against acrAB, tolC-deficient Escherichia coli str. K-12 substr. MG1655 measured after overnight incubation by serial dilution method in presence of erythromycin; assay type: functional
Escherichia coli [8] = assay: Antimicrobial activity against wild type Escherichia coli K1 assessed as inhibition of LPS biosynthesis at 30 ug/ml after 5 hrs by SDS-PAGE analysis; assay type: functional, organism-based; summary of the method: as §1

SMILES | MIC (Escherichia coli [1]) [µg/mL] | inhibition (Escherichia coli [2]) | MIC (Escherichia coli [3]) [µg/mL] | MIC (Escherichia coli [4]) [µg/mL] | IC50 [5] [nM] | MIC (Escherichia coli [6]) [µg/mL] | MIC (Escherichia coli [7]) [µg/mL] | inhibition (Escherichia coli [8])
NC[C@H]1O[C@H](O[C@H]2[C@H](O)[C@@H](O[C@H]3O[C@H](CO)[C@@H](O)[C@H](N)[C@H]3O)[C@H](N)C[C@@H]2N)[C@H](O)[C@@H](O)[C@@H]1O [KANAMYCIN] | 8 |  |  |  |  |  |  | 
NCCCN(CCCN)C(=O)COc1ccc2sc(CNc3nncc(-c4c(Cl)cccc4Cl)n3)nc2c1 |  | inactive | 4 | 8 | 510 |  |  | 
O=C(COc1ccc2sc(CNc3nncc(-c4c(Cl)cccc4Cl)n3)nc2c1)NO |  |  |  | > 64 | 1 | 1 | 2 | 
O=C(NCCOc1ccc2sc(CNc3nncc(-c4c(Cl)cccc4Cl)n3)nc2c1)[C@@H]1CSC(c2ccccc2O)=N1 |  |  |  | > 32 | 660 | > 32 | > 32 | 
O=S(=O)(NCCOc1ccc2sc(CNc3nncc(-c4c(Cl)cccc4Cl)n3)nc2c1)c1ccc(O)c(O)c1 |  |  |  | > 64 | 33 | 2 | 4 | 
NCCCN(CCCN)CCOc1ccc2sc(CNc3nncc(-c4c(Cl)cccc4Cl)n3)nc2c1 |  | inactive | 2 | 4 | 630 |  |  | 
CC[C@H]1OC(=O)[C@H](C)[C@@H](O[C@H]2C[C@@](C)(OC)[C@@H](O)[C@H](C)O2)[C@H](C)[C@@H](O[C@@H]2O[C@H](C)C[C@H](N(C)C)[C@H]2O)[C@](C)(O)C[C@@H](C)C(=O)[C@H](C)[C@@H](O)[C@]1(C)O [ERYTHROMYCIN] | 16 |  |  |  |  |  |  | 
Cn1nc(O)c(=O)nc1SCCOc1ccc2sc(CNc3nncc(-c4c(Cl)cccc4Cl)n3)nc2c1 |  |  |  | > 64 | 25 | 1 | 2 | 
Cc1cc(NC(=O)CN(C)C)cc(C)c1-c1cnnc(NCc2nc3cc(O)ccc3s2)n1 |  |  |  | > 64 | 880 |  | 16 | 
CCN1CCN(C(=O)NCCOc2ccc3sc(CNc4nncc(-c5c(C)cccc5O)n4)nc3c2)C(=O)C1=O |  |  |  | > 32 | 520 | 8 | > 32 | 
O=C(COc1ccc2sc(CNc3nncc(-c4c(Cl)cccc4Cl)n3)nc2c1)NCCO |  | Active |  | > 64 | 55 |  |  | 
Cc1cc(NCCN(C)C)cc(C)c1-c1cnnc(NCc2nc3cc(O)ccc3s2)n1 |  |  |  | > 64 | 780 |  | 16 | 
O=C(COc1ccc2sc(CNc3nncc(-c4c(Cl)cccc4Cl)n3)nc2c1)OCc1cc(=O)c(O)cn1O |  |  |  | > 64 | 30 | 32 | > 64 | 
Cc1cc(NCCN(C)C)cc(C)c1-c1cnnc(NCc2nc3cc(OCCN)ccc3s2)n1 |  | inactive | > 64 | > 64 | 1400 |  |  | 
COc1ccc2sc(CNc3nncc(-c4c(C)cc(NCCN(C)C)cc4C)n3)nc2c1 |  |  |  | > 64 | 82 |  | 32 | 
COc1ccc2sc(CNc3nncc(-c4c(C)cccc4O)n3)nc2c1 |  |  |  |  | 69 |  |  | 
CN1CCN(CCOc2ccc3sc(CNc4nncc(-c5c(Cl)cccc5Cl)n4)nc3c2)CC1 |  | inactive | 32 | > 64 | 110 |  |  | 
NCCNCCNC(=O)COc1ccc2sc(CNc3nncc(-c4c(Cl)cccc4Cl)n3)nc2c1 |  | inactive | 8 | 32 | 110 |  |  | 
NC[C@H]1O[C@H](O[C@H]2[C@H](O)[C@@H](O[C@H]3O[C@H](Cn4cc(CNC(=O)COc5ccc6sc(CNc7nncc(-c8c(Cl)cccc8Cl)n7)nc6c5)nn4)[C@@H](O)[C@H](N)[C@H]3O)[C@H](N)C[C@@H]2N)[C@H](O)[C@@H](O)[C@@H]1O |  |  | 2 | 8 | 98 |  | 4 | inactive
O=C(O)COc1ccc2sc(CNc3nncc(-c4c(Cl)cccc4Cl)n3)nc2c1 |  |  |  | > 64 | 19 |  |  | 
O=C(NCCOc1ccc2sc(CNc3nncc(-c4c(Cl)cccc4Cl)n3)nc2c1)c1cc(=O)c(O)co1 |  |  |  | > 64 | 71 | 2 | > 64 | 
NCCN(CCN)CCNC(=O)COc1ccc2sc(CNc3nncc(-c4c(Cl)cccc4Cl)n3)nc2c1 |  | inactive | 4 | 8 | 580 |  |  | 
CN(C)CC(CN(C)C)NC(=O)COc1ccc2sc(CNc3nncc(-c4c(Cl)cccc4Cl)n3)nc2c1 |  | inactive | 32 | > 64 | 420 |  |  | 
CS(=O)(=O)NC(=O)COc1ccc2sc(CNc3nncc(-c4c(Cl)cccc4Cl)n3)nc2c1 |  |  |  | > 64 | 16 | 16 | 16 | 
